# Rows were chosen to be rich in hits. Some 29% of all compounds tested hit in one or more screens of this group.
# CYP2C9 act: human CYP2C9 activators, primary screen, biochemical, luminescence; recombinant CYP2C9, luciferin-H conversion; hits give high values; factor 1 = untreated enzyme, 0 = blocked; activation factor at 5 µM; 1.4% of 96,000 active; AID 1024, 2008;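 active = activation factor of 2 or more for CYP2C9 at a 5 µM dose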;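 also: 0 = sulfaphenazole-blocked wells and 1 = vehicle-only wells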
# Target sequence (P11712 whole entry, looked up): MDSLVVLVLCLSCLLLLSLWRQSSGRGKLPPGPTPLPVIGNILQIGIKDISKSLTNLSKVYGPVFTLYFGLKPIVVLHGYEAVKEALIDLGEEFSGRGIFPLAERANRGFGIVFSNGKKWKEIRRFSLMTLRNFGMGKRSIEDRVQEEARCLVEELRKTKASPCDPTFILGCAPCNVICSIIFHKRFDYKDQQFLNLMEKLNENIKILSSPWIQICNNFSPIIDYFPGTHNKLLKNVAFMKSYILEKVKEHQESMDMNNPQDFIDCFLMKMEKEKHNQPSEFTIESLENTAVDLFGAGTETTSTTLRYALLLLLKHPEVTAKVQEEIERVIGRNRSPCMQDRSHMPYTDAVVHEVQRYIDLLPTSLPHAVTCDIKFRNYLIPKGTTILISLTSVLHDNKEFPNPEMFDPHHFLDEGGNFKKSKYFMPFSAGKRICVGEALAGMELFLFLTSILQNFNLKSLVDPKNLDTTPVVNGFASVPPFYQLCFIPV
# CYP2C19 act: human CYP2C19 activators, primary screen, biochemical, luminescence; Cytochrome P450 2C19 (Homo sapiens), P33261; recombinant CYP2C19, luciferin-H EGE luminescence; hits give high values; 0 = fully inhibited enzyme, 1 = untreated enzyme; activation factor at 5 µM; 96,000 tested, under 10 active; AID 1025, 2008;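 active = activation factor of at least 2 at 5 µM in the primary screen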;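 also: 0 = wells with 2.5 mM tranylcypromine and 1 = vehicle-only wells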
# tolC growth inh: growth inhibitors of E. coli tolC mutant, primary screen, strain BW25113 ΔtolC::kan, 384-well; OD615; growth inhibition, % at 10 µM (by protocol); 2.2% of 65,000 active; AID 573, 2007;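 active = growth inhibition at or above a cutoff equal to the mean over every tested compound plus 3 SD, cut at about 60% in these data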;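 also: growth measured after 20 h incubation at 37 °C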
#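 Test system: E. coli BW25113 ΔtolC::kan bacteria; incubation: 37 °C, 20 h exposure; medium: LB broth supplemented with 50 µg/mL kanamycin; read-out basis: percent growth inhibition; signal: A615 absorbance measurement; compound: 10 µM final, single dose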
# Ecoli WT expand: growth inhibitors of wild-type E. coli, primary screen, strain BW25113, expanded library, OD600. OD600 absorbance. growth inhibition, % at 100 µM. 0.15% of 98,000 active;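 active = growth inhibition above about 50% at one test dose, limit read from the data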;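 also: growth measured after 20 h incubation at 37 °C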
# CYP2C19 inh: blockers of cytochrome P450 2C19 activity – biochemical, luminescence, ADME assay, primary screen; P33261; CYP2C19 Supersomes, luciferin-H EGE luminescence, 30 min; inhibition, % at 5 µM; 21% of 96,000 active; AID 778, 2007;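 active = CYP2C19 inhibition above a set limit at 5 µM in the primary screen, cut at about 50% in these data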;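 also: plate controls were negative control wells for no effect and 2.5 mM tranylcypromine positive control for full effect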
# CYP2C9 inhib: blockers of cytochrome P450 2C9 activity – biochemical, luminescence, ADME assay, primary screen; P11712; CYP2C9 Supersomes, luciferin-H conversion; inhibition, % at 5 µM; 20% of 96,000 active;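 active = blocking of liver enzyme CYP2C9 beyond about 50% at 5 µM, limit read from the data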
# An asterisk follows results filed as active; nt = no result given.
SMILES,CYP2C9 act,CYP2C19 act,tolC growth inh,Ecoli WT expand,CYP2C19 inh,CYP2C9 inhib
Cc1ccc(S(=O)(=O)C2(C(=O)O)CCCC2)cc1C,1,1,-29,2,-3,1
Cc1ccc(C(=O)Oc2ccc(Cl)c3cccnc23)cc1[N+](=O)[O-],1,1,nt,22,3,0
c1ccc(-c2nc(-c3ccncc3)no2)cc1,0.8,0.1,16,6,94*,23
CCN(CC)CCN1C(=O)C(=O)/C(=C(/O)c2ccncc2)C1c1ccccc1 (stereo not drawn),1,1,-14,0,0,5
O=C(C1=C(O)C(=O)N(Cc2ccco2)C1c1cccnc1)c1cc2ccccc2o1 (stereo not drawn),0.8,1,27,2,-5,25
COc1ccc(CSc2nc(C)cc(=O)[nH]2)cc1Br,0.6,0.3,5,-3,71*,42
CS(=O)(=O)c1ccc2nc(NC(=O)Oc3ccccc3)sc2c1,0.3,0.9,-5,-5,11,70*
Cc1cccc(C)c1NC(=O)N1C2CCCC1CC(NC(=O)C(C)(C)C)C2 (stereo not drawn),0.8,1,-3,2,1,18
O=C(Oc1ccccc1)c1ccccc1OS(=O)(=O)c1ccccc1,0.4,0.6,nt,-4,44,59*
CCNC(=O)COc1ccc2ccccc2c1,0.9,0.9,-11,9,14,5
c1ccc(-c2nn3c(C4CCCCC4)nnc3s2)nc1,0.4,0.3,-11,-3,70*,59*
O=C(Nc1ccc2oc(-c3ccccc3)nc2c1)c1ccc2c(c1)OCCO2,0.3,0.5,22,-8,53*,66*
CCC(Oc1ccccc1)C(=O)N1CCN(c2ccccn2)CC1 (stereo not drawn),0.1,0.2,0,3,79*,85*
CCOC(=O)C1CCN(C(=O)Cc2ccc(C)cc2)CC1,0.5,0.8,nt,-4,21,52*
CC1(C)CC(=O)c2sc(N3CCCCC3)nc2C1,0.7,0.4,1,1,58*,26
CCc1nnc(NC(=O)c2nc3nc(C)cc(C)n3n2)s1,1.1,1.1,nt,-1,-10,-6
c1ccc(-n2ncc3c2ncn2nc(-c4ccco4)nc32)cc1,0.8,0.9,1,-9,6,18
Cc1ccc2c(c1)CCCN2C(=O)c1ccoc1C,0.6,0.4,2,-1,63*,35
O=C(CN1CCOCC1)Nc1nc2ccc(Br)cc2s1,0.3,0.8,nt,4,15,65*
COc1ccc(OCC(=O)NC2CC(C)(C)NC(C)(C)C2)cc1,1.1,1,-9,-11,-4,-8
Cc1ccc(/C=C2\Sc3ccccc3C2=O)s1,0.3,0.1,nt,-2,94*,75*
COc1cc(C(=O)N(C)c2nnc(-c3cccnc3)s2)cc(OC)c1OC,1.1,1,-25,6,1,-7
Cc1ccc(NS(=O)(=O)c2ccc(C(=O)N3CCN(c4ccccn4)CC3)cc2)cc1,0.5,0.9,nt,1,12,47
O=c1c2c(-c3ccco3)csc2nc(SCc2cn3cccnc3n2)n1-c1ccccc1,0,0.5,29,-4,53*,97*
Cc1cccc(N2CCN(S(C)(=O)=O)CC2)c1C,0.8,0.9,12,2,13,16
Nn1c(SC/C=C/c2ccccc2)nnc1-c1ccccn1,0.7,0.4,10,10,61*,27
O=C(CSc1nc2ccccc2o1)NCc1ccc2c(c1)OCO2,0.1,0,20,-1,100*,95*

# Compound activity as filed in PubChem.
